Data taken from ChEMBL document CHEMBL4706672 (J Med Chem, 2021).
Active and inactive are the calls of the source. The rule behind the calls is not given here.

Key:
MIA PaCa-2 = assay: Antiproliferative activity against human MIA PaCa-2 cells assessed as reduction in cell viability incubated for 3 days by MTT assay; type: functional, cell-based; settings: MIA PaCa-2, 72 h
In short: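 MTT assay. Cells were seeded at 3000–6000/well and incubated overnight, then exposed to compound or DMSO vehicle for 3 days in RPMI-1640 or DMEM with 10% FBS at 37 °C, 5% CO2. MTT (3 mg/ml) was added for 3 h at 37 °C, formazan was dissolved in DMSO and absorbance read at 570 nm. IC50 from three independent experiments, mean ± SD.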

BXPC-3 [1] = assay: Antiproliferative activity against human BxPC-3 cells assessed as reduction in cell viability incubated for 3 days by MTT assay; type: functional, cell-based; settings: BXPC-3, 72 h
HEK293 = assay: Antiproliferative activity against human HEK293 cells assessed as reduction in cell viability incubated for 24 hrs by MTT assay; type: functional, cell-based; settings: HEK293, 24 h
In short: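 HEK-293 cells were treated with compound for 24 h, in parallel with the luciferase reporter assay. Viability was read by MTT absorbance at 570 nm, and IC50 was taken from three independent experiments.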

[2] = target: T1, Protein cereblon/Signal transducer and activator of transcription 3 (Homo sapiens, UniProt P40763+Q96SW2); assay: Protac activity at CRBN/STAT3 in human BxPC-3 cells assessed as effect on STAT3 expression level at 0.1 to 5 uM incubated for 16 hrs by western blot analysis; type: cell-based; settings: dose 0.1-5 µM
In short: (§1)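 BxPC-3 cells seeded at 500 × 10^3 per well in 6-well plates, treated 16 h. Sonication lysis at 4 °C in Tris/NaCl/Triton/SDS buffer pH 7.4 with protease and phosphatase inhibitors, BCA protein assay, SDS-PAGE, PVDF transfer. Probed for STAT3, pSTAT3 and NQO1 with GAPDH loading control; fluorescent secondary detection.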
Target sequence in this assay (P40763 2-770 limits assumed): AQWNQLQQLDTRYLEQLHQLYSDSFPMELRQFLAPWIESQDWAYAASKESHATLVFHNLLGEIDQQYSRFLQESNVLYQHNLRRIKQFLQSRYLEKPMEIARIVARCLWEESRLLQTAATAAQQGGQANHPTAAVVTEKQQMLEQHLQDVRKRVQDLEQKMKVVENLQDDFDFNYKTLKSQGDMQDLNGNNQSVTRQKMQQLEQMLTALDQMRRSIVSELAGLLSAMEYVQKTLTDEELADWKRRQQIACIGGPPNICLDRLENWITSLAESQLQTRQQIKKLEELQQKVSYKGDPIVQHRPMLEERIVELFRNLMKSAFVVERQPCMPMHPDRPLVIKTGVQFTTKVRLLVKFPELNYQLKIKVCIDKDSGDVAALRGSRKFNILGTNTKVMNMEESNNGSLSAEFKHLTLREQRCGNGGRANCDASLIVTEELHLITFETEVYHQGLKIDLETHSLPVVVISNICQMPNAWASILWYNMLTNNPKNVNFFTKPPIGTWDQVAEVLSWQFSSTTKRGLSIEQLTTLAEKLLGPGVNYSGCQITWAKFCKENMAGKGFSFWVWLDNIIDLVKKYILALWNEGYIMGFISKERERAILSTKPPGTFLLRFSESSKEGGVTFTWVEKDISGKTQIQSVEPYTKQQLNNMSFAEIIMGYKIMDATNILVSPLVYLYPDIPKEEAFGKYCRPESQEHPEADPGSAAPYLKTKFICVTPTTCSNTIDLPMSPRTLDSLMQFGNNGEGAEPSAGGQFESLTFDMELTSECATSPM
Target sequence in this assay (Q96SW2 whole entry partner): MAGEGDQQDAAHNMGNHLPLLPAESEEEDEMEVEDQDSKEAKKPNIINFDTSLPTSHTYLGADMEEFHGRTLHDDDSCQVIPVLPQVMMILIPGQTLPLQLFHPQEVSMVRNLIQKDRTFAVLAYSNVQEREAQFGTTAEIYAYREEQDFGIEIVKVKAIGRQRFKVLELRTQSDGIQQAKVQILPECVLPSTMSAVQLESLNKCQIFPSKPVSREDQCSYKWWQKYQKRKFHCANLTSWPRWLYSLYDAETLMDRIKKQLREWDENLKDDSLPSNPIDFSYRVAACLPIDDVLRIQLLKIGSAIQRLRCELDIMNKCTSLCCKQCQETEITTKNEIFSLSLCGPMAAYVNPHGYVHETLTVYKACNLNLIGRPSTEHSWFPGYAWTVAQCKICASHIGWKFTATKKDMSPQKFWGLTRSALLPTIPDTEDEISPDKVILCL

[3] = target: Signal transducer and activator of transcription 3 (Homo sapiens) (UniProt P40763); assay: Inhibition of STAT3 phosphorylation in human BxPC-3 cells at 5 uM after 16 hrs by western blot analysis; type: cell-based
Signal transducer and activator of transcription 3 (Homo sapiens), sequence (P40763 whole entry): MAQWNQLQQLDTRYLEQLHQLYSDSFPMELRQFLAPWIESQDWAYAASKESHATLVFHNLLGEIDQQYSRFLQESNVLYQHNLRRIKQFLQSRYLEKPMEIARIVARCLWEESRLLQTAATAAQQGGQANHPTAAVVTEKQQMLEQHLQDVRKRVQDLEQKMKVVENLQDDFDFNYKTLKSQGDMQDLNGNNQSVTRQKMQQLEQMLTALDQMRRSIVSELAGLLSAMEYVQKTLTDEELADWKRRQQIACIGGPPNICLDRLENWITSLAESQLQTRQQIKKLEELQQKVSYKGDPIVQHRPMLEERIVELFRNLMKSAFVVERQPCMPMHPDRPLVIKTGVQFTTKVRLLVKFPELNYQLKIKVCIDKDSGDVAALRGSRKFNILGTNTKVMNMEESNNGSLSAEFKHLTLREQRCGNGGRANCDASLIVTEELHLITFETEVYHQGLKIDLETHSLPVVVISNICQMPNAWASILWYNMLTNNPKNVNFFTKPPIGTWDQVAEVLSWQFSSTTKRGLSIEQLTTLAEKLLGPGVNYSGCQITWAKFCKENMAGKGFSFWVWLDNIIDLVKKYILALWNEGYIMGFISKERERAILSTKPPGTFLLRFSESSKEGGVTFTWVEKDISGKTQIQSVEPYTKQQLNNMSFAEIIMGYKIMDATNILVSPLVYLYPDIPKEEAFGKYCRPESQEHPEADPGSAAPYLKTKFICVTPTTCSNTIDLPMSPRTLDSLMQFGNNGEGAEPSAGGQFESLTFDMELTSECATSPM
In short: (§2)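 Cells were seeded in 6-well plates (BxPC-3 500 × 10^3, MIA PaCa-2 200 × 10^3 cells/well) and exposed to compound for 16 h. Lysis was at 4 °C by sonication in Tris/NaCl/Triton/SDS buffer, pH 7.4, with protease and phosphatase inhibitors. Lysates were run on SDS-PAGE, transferred to PVDF and probed for STAT3, pSTAT3 and NQO1 with GAPDH as loading control. Immunoblots were imaged on an Odyssey system.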

[4] = target: T1, Protein cereblon/Signal transducer and activator of transcription 3; assay: Protac activity at CRBN/STAT3 in human BxPC-3 cells assessed as effect on STAT3 expression level at 0.5 uM incubated for 16 hrs by western blot analysis; type: cell-based; in short: as §1
Target sequence in this assay (P40763 2-770 limits assumed): as the sequence (P40763 2-770 limits assumed) above
Target sequence in this assay (Q96SW2 whole entry partner): as the sequence (Q96SW2 whole entry partner) above

[5] = target: Signal transducer and activator of transcription 3 (Homo sapiens) (UniProt P40763); assay: Inhibition of STAT3 phosphorylation in human BxPC-3 cells at 0.5 uM after 16 hrs by western blot analysis; type: cell-based; in short: as §2
[6] = target: T1, Protein cereblon/Signal transducer and activator of transcription 3; assay: Protac activity at CRBN/STAT3 in human BxPC-3 cells assessed as decrease in STAT3 expression level after 12 hrs by western blot analysis; type: cell-based
Target sequence in this assay (P40763 whole entry): as the sequence (P40763 whole entry) above
Target sequence in this assay (Q96SW2 whole entry): as the sequence (Q96SW2 whole entry partner) above

BXPC-3 [7] = assay: Reduction in NQO1 levels in human BxPC-3 cells at 2 uM incubated for 16 hrs by western blot analysis; type: functional, cell-based; in short: as §1
BXPC-3 [8] = assay: Binding affinity to PDI in human BxPC-3 cells assessed as thermal stability by measuring shift in melting temperature at 100 uM measured after 1 hr by cellular thermal shift assay; type: cell-based
[9] = target: NAD(P)H dehydrogenase [quinone] 1 (Homo sapiens) (UniProt P15559); assay: Binding affinity to NQO1 in human BxPC-3 cells assessed as thermal stability by measuring shift in melting temperature at 100 uM measured after 1 hr by cellular thermal shift assay; type: cell-based
NAD(P)H dehydrogenase [quinone] 1 (Homo sapiens), sequence (P15559 whole entry): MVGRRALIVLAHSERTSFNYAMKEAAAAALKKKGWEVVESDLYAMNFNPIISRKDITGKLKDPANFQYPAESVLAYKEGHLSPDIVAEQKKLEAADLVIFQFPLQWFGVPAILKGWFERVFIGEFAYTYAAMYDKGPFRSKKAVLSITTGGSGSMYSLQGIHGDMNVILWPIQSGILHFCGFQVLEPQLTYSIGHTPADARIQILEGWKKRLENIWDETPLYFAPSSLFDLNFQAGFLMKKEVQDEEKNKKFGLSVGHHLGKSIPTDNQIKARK

[10] = target: Protein cereblon/E3 ubiquitin-protein ligase ZFP91 (Homo sapiens, UniProt Q96SW2+Q96JP5); assay: Protac activity at CRBN/ZFP91 in human BxPC-3 cells assessed as induction of ZF91 degradation at upto 3 uM incubated for 16 hrs by western blot analysis; type: cell-based; settings: dose microM <=3, time 16.0 hrs
Protein cereblon/E3 ubiquitin-protein ligase ZFP91, sequence (Q96JP5 2-570 partner limits assumed): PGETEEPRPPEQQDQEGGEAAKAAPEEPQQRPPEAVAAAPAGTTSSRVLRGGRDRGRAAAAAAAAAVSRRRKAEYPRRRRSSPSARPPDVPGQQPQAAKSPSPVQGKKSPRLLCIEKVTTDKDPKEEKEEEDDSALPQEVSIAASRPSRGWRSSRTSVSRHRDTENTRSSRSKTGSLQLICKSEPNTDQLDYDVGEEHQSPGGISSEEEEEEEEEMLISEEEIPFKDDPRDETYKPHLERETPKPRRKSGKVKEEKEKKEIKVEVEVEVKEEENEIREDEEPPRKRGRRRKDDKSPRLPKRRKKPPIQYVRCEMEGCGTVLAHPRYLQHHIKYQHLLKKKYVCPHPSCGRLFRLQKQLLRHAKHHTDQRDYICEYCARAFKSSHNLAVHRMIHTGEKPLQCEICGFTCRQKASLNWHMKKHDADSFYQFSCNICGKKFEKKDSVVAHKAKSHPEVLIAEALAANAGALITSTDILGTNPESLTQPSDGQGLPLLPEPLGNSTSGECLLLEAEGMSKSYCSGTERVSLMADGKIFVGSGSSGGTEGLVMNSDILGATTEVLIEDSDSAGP
Protein cereblon/E3 ubiquitin-protein ligase ZFP91, sequence (Q96SW2 whole entry): as the sequence (Q96SW2 whole entry partner) above
In short: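 BxPC-3 cells treated for 4, 16 or 24 h across a concentration series. ZFP91 immunoblotted against GAPDH; bands quantified by densitometry, DC50 calculated from dose-response curves of the densitometry.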

BXPC-3 [11] = assay: Antiproliferative activity against ZFP91 knockdown human BxPC-3 cells assessed as reduction in cell viability incubated for 48 hrs by MTT assay; type: functional, cell-based; settings: BXPC-3, 48 h
In short: (§3)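 BxPC-3 cells were transfected with ZFP91 siRNA or scrambled control siRNA using Lipofectamine RNAiMAX in Opti-MEM, 5 pmol siRNA per complex. Compound was added together with the siRNA complex.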

BXPC-3 [12] = assay: Antiproliferative activity against human BxPC-3 cells harboring ZFP91siRNA assessed as reduction in cell viability incubated for 48 hrs by MTT assay; type: functional, cell-based; settings: BXPC-3, 48 h; in short: as §3
BXPC-3 [13] = assay: Inhibition of colony formation in human BxPC-3 cells assessed as reduction in colony formation at 0.06 to 0.5 uM incubated for 7 to 10 days in presence of NQO1 inhibitor dicoumarol; settings: dose 0.06-0.5 µM

SMILES	IC50 (MIA PaCa-2)	IC50 (BXPC-3 [1])	IC50 (HEK293)	further results
O=C1CCC(N2C(=O)c3cccc(NCCOCCNC(=O)c4cc5c(o4)C(=O)c4ccccc4C5=O)c3C2=O)C(=O)N1 (centres undefined)	2.6 µM	4.6 µM	–	–
CN1C(=O)CCC(N2C(=O)c3cccc(NCCCCCC4CCN(CCNC(=O)c5cc6c(o5)C(=O)c5ccccc5C6=O)CC4)c3C2=O)C1=O (centres undefined)	2.7 µM	3.4 µM	> 30 µM	Activity [2]: inactive; inhibition [3]: Active
O=C1CCC(N2C(=O)c3cccc(NCCOCCOCCOCCOCCNC(=O)c4cc5c(o4)C(=O)c4ccccc4C5=O)c3C2=O)C(=O)N1 (centres undefined)	4.4 µM	10.1 µM	> 10 µM	–
O=C1CCC(N2C(=O)c3cccc(NCCN4CCN(CCNC(=O)c5cc6c(o5)C(=O)c5ccccc5C6=O)CC4)c3C2=O)C(=O)N1 (centres undefined)	18.1 µM	25.6 µM	–	–
O=C(COc1cccc2c1C(=O)N(C1CCC(=O)NC1=O)C2=O)NCCCCNC(=O)c1cc2c(o1)C(=O)c1ccccc1C2=O (centres undefined)	10.5 µM	23.8 µM	> 30 µM	–
O=C1CCC(N2C(=O)c3cccc(NCCOCCOCCOCCNC(=O)c4cc5c(o4)C(=O)c4ccccc4C5=O)c3C2=O)C(=O)N1 (centres undefined)	2.1 µM	4.5 µM	11.2 µM	–
O=C(COc1cccc2c1C(=O)N(C1CCC(=O)NC1=O)C2=O)NCCOCCOCCNC(=O)c1cc2c(o1)C(=O)c1ccccc1C2=O (centres undefined)	16.7 µM	20.4 µM	–	–
O=C1CCC(N2C(=O)c3cccc(C#CCCCNC(=O)c4cc5c(o4)C(=O)c4ccccc4C5=O)c3C2=O)C(=O)N1 (centres undefined)	2.1 µM	5.3 µM	18.6 µM	–
O=C(NCCN1CCCCC1)c1cc2c(o1)C(=O)c1ccccc1C2=O	–	–	–	Activity [4]: inactive; inhibition [5]: Active
O=C1CCC(N2C(=O)c3cccc(OCCCCNC(=O)c4cc5c(o4)C(=O)c4ccccc4C5=O)c3C2=O)C(=O)N1 (centres undefined)	2 µM	4.2 µM	> 10 µM	–
O=C1CCC(N2C(=O)c3cccc(NCCCC4CCN(CCNC(=O)c5cc6c(o5)C(=O)c5ccccc5C6=O)CC4)c3C2=O)C(=O)N1 (centres undefined)	–	0.6 µM	–	–
Nc1cccc2c1C(=O)N(C1CCC(=O)NC1=O)C2=O (centres undefined) [POMALIDOMIDE]	> 30 µM	> 30 µM	–	–
O=C1CCC(N2C(=O)c3ccc(NCCOCCOCCNC(=O)c4cc5c(o4)C(=O)c4ccccc4C5=O)cc3C2=O)C(=O)N1 (centres undefined)	–	–	> 10 µM	–
Cc1ncsc1-c1ccc(CNC(=O)[C@@H]2C[C@@H](O)CN2C(=O)[C@@H](NC(=O)COCCNC(=O)c2cc3c(o2)C(=O)c2ccccc2C3=O)C(C)(C)C)cc1	15.8 µM	> 30 µM	> 30 µM	–
O=C1CCC(N2C(=O)c3cccc(NCCC4CCN(CCNC(=O)c5cc6c(o5)C(=O)c5ccccc5C6=O)CC4)c3C2=O)C(=O)N1 (centres undefined)	1.1 µM	1.1 µM	–	–
O=C1CCC(N2C(=O)c3cccc(NCCCNC(=O)c4cc5c(o4)C(=O)c4ccccc4C5=O)c3C2=O)C(=O)N1 (centres undefined)	2.7 µM	3.5 µM	–	–
O=C1CCC(N2Cc3c(CCCCCNC(=O)c4cc5c(o4)C(=O)c4ccccc4C5=O)cccc3C2=O)C(=O)N1 (centres undefined)	6.4 µM	13.8 µM	–	–
O=C(COc1cccc2c1C(=O)N(C1CCC(=O)NC1=O)C2=O)NCCOCCOCCOCCNC(=O)c1cc2c(o1)C(=O)c1ccccc1C2=O (centres undefined)	3.7 µM	6 µM	–	–
CC(=O)c1cc2c(o1)C(=O)c1ccccc1C2=O [NAPABUCASIN]	1.2 µM	1.4 µM	10.4 µM	DC50 [6]: 2.1 µM; inhibition (BXPC-3 [7]): Active; Activity (BXPC-3 [8]): Active; Activity [9]: Active; Activity [10]: inactive; IC50 (BXPC-3 [11]): 1.8 µM; IC50 (BXPC-3 [12]): 1.3 µM; inhibition (BXPC-3 [13]): Active
O=C1CCC(N2C(=O)c3cccc(NCCCCCNC(=O)c4cc5c(o4)C(=O)c4ccccc4C5=O)c3C2=O)C(=O)N1 (centres undefined)	1.8 µM	3.2 µM	> 10 µM	–
Cc1ncsc1-c1ccc(CNC(=O)[C@@H]2C[C@@H](O)CN2C(=O)[C@@H](NC(=O)COCCOCCNC(=O)c2cc3c(o2)C(=O)c2ccccc2C3=O)C(C)(C)C)cc1	14.5 µM	> 30 µM	> 30 µM	–
O=C1CCC(N2C(=O)c3cccc(OCCOCCOCCNC(=O)c4cc5c(o4)C(=O)c4ccccc4C5=O)c3C2=O)C(=O)N1 (centres undefined)	3.8 µM	8.2 µM	–	–
O=C1CCC(N2C(=O)c3cccc(NCCCCNC(=O)c4cc5c(o4)C(=O)c4ccccc4C5=O)c3C2=O)C(=O)N1 (centres undefined)	1.6 µM	4.1 µM	–	–
O=C1CCC(N2C(=O)c3cccc(NCCOCCOCCOCCOCCOCCOCCNC(=O)c4cc5c(o4)C(=O)c4ccccc4C5=O)c3C2=O)C(=O)N1 (centres undefined)	5 µM	7.5 µM	10.8 µM	–
O=C1CCC(N2C(=O)c3cccc(NCCCCCCNC(=O)c4cc5c(o4)C(=O)c4ccccc4C5=O)c3C2=O)C(=O)N1 (centres undefined)	3 µM	4.2 µM	–	–
O=C1CCC(N2C(=O)c3cccc(NCCNC(=O)c4cc5c(o4)C(=O)c4ccccc4C5=O)c3C2=O)C(=O)N1 (centres undefined)	4 µM	1.7 µM	> 30 µM	–
O=C1CCC(N2Cc3c(NCCOCCOCCNC(=O)c4cc5c(o4)C(=O)c4ccccc4C5=O)cccc3C2=O)C(=O)N1 (centres undefined)	13.7 µM	–	> 30 µM	–
